Laboratory results: ChEMBL document CHEMBL1124270, “Quinolone antibacterial agents. Synthesis and structure-activity relationships of 8-substituted quinoline-3-carboxylic acids and 1,8-naphthyridine-3-carboxylic acids” (1988)
In brackets after ≈: the same amount, converted by molar mass.

Assays:
Type in all cases: functional
[1] = test system: Providencia rettgeri; assay: Minimum inhibitory concentration against Providencia rettgeri H1771 in vitro.
[2] = test system: Streptococcus pneumoniae; assay: In vivo potency against Streptococcus pneumoniae using mouse protection assay following p.o. administration.; settings: po, read-out: PD50
[3] = test system: Mus musculus; assay: In vivo potency against Escherichia coli vogel using mouse protection assay when given subcutaneously; settings: sc, read-out: PD50
[4] = test system: Escherichia coli; assay: Minimum concentration needed to produce linear DNA at an intensity relative to oxolinic at 10 ug/mL in Escherichia coli H560 in vitro.
Summary of the method: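 DNA gyrase cleavage test, run as previously described: end point is the lowest drug level (µg/mL) that yields linear DNA at a band intensity matching oxolinic acid at 10 µg/mL. Values come from duplicate or triplicate experiments and are stated as accurate to ±50%.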

[5] = test system: Staphylococcus aureus; assay: Minimum inhibitory concentration against Staphylococcus aureus H228 in vitro.
[6] = test system: Enterococcus faecalis; assay: Minimum inhibitory concentration against Streptococcus faecalis MGH-2 in vitro.
[7] = test system: Mus musculus; assay: In vivo potency against Escherichia coli vogel using mouse protection assay when given perorally; settings: po, read-out: PD50
[8] = test system: Klebsiella pneumoniae; assay: Minimum inhibitory concentration against Klebsiella pneumoniae MGH-2 in vitro.
[9] = test system: Escherichia coli; assay: Minimum inhibitory concentration against Escherichia coli vogel in vitro.
[10] = test system: Streptococcus pneumoniae; assay: Minimum inhibitory concentration against Streptococcus pneumoniae SV-1 in vitro.
[11] = test system: Streptococcus pyogenes; assay: Minimum inhibitory concentration against Streptococcus pyogenes C203 in vitro.
[12] = test system: Enterobacter cloacae; assay: Minimum inhibitory concentration against Enterobacter cloacae HA 2646 in vitro.
[13] = test system: Staphylococcus aureus; assay: In vivo potency against Staphylococcus aureus using mouse protection assay following p.o. administration.; settings: po, read-out: PD50
[14] = test system: Staphylococcus aureus; assay: Minimum inhibitory concentration against Staphylococcus aureus UC-76 in vitro.
[15] = test system: Staphylococcus aureus; assay: In vivo potency against Staphylococcus aureus using mouse protection assay following s.c. administration.; settings: sc, read-out: PD50
[16] = test system: Streptococcus pneumoniae; assay: In vivo potency against Streptococcus pneumoniae using mouse protection assay following s.c. administration.; settings: sc, read-out: PD50
[17] = test system: Pseudomonas aeruginosa; assay: Minimum inhibitory concentration against Pseudomonas aeruginosa UI-18 in vitro.
[18] = test system: Escherichia coli; assay: Minimum inhibitory concentration against Escherichia coli H560 in vitro.

NC1CCN(c2nc3c(cc2F)c(=O)c(C(=O)O)cn3C2CC2)C1 (configuration not stated)
MIC [1]: 0.1 µg/mL (≈ 0.301 µM)
ED50 [2]: 58 mg/kg
ED50 [3]: 0.6 mg/kg
DNA cleavage conc (gyrase) [4]: 1 µg/mL
MIC [5]: 0.2 µg/mL (≈ 0.602 µM)
MIC [6]: 0.2 µg/mL (≈ 0.602 µM)
ED50 [7]: 2 mg/kg
MIC [8]: 0.025 µg/mL (≈ 0.0752 µM)
MIC [9]: 0.013 µg/mL (≈ 0.0391 µM)
MIC [10]: 0.2 µg/mL (≈ 0.602 µM)
MIC [11]: 0.2 µg/mL (≈ 0.602 µM)
MIC [12]: 0.05 µg/mL (≈ 0.15 µM)
ED50 [13]: 7 mg/kg
MIC [14]: 0.013 µg/mL (≈ 0.0391 µM)
ED50 [15]: 3 mg/kg
ED50 [16]: 33 mg/kg
MIC [17]: 0.05 µg/mL (≈ 0.15 µM)
MIC [18]: 0.006 µg/mL (≈ 0.0181 µM)

CN(C)CC1CCN(c2nc3c(cc2F)c(=O)c(C(=O)O)cn3C2CC2)C1 (configuration not stated)
MIC [1]: 0.8 µg/mL (≈ 2.14 µM)
ED50 [2]: 7 mg/kg
ED50 [3]: 1 mg/kg
DNA cleavage conc (gyrase) [4]: 0.75 µg/mL
MIC [5]: 0.1 µg/mL (≈ 0.267 µM)
MIC [6]: 0.2 µg/mL (≈ 0.534 µM)
ED50 [7]: 2 mg/kg
MIC [8]: 0.2 µg/mL (≈ 0.534 µM)
MIC [9]: 0.05 µg/mL (≈ 0.134 µM)
MIC [10]: 0.05 µg/mL (≈ 0.134 µM)
MIC [11]: 0.1 µg/mL (≈ 0.267 µM)
MIC [12]: 0.1 µg/mL (≈ 0.267 µM)
ED50 [13]: 31 mg/kg
MIC [14]: 0.05 µg/mL (≈ 0.134 µM)
ED50 [15]: 27 mg/kg
ED50 [16]: 7 mg/kg
MIC [17]: 0.4 µg/mL (≈ 1.07 µM)
MIC [18]: 0.05 µg/mL (≈ 0.134 µM)

Cl.Cl.NC1CCN(c2cc3c(cc2F)c(=O)c(C(=O)O)cn3C2CC2)C1 (configuration not stated)
MIC [1]: 0.1 µg/mL
ED50 [2]: 43 mg/kg
ED50 [3]: 0.5 mg/kg
DNA cleavage conc (gyrase) [4]: 0.1 µg/mL
MIC [5]: 0.1 µg/mL
MIC [6]: 0.1 µg/mL
ED50 [7]: 3 mg/kg
MIC [8]: 0.1 µg/mL
MIC [9]: 0.025 µg/mL
MIC [10]: 0.05 µg/mL
MIC [11]: 0.1 µg/mL
MIC [12]: 0.025 µg/mL
ED50 [13]: 49.5 mg/kg
MIC [14]: 0.025 µg/mL
ED50 [16]: 4 mg/kg
MIC [17]: 0.1 µg/mL
MIC [18]: 0.006 µg/mL

Cl.NC1CCN(c2c(F)cc3c(=O)c(C(=O)O)cn(C4CC4)c3c2F)C1 (configuration not stated)
MIC [1]: 0.05 µg/mL
ED50 [2]: 15 mg/kg
ED50 [3]: 0.2 mg/kg
DNA cleavage conc (gyrase) [4]: 0.1 µg/mL
MIC [5]: 0.05 µg/mL
MIC [6]: 0.05 µg/mL
ED50 [7]: 1 mg/kg
MIC [8]: 0.025 µg/mL
MIC [9]: 0.013 µg/mL
MIC [10]: 0.05 µg/mL
MIC [11]: 0.05 µg/mL
MIC [12]: 0.025 µg/mL
ED50 [13]: 7 mg/kg
MIC [14]: 0.025 µg/mL
ED50 [15]: 3 mg/kg
ED50 [16]: 6 mg/kg
MIC [17]: 0.1 µg/mL
MIC [18]: 0.006 µg/mL

O=C(O)c1cn(C2CC2)c2cc(N3CCNCC3)c(F)cc2c1=O [CIPROFLOXACIN]
MIC [1]: 0.1 µg/mL (≈ 0.302 µM)
ED50 [2]: > 100 mg/kg
ED50 [3]: 0.3 mg/kg
MIC [5]: 3.1 µg/mL (≈ 9.36 µM)
MIC [6]: 0.8 µg/mL (≈ 2.41 µM)
ED50 [7]: 1 mg/kg
MIC [8]: 0.1 µg/mL (≈ 0.302 µM)
MIC [10]: 1.6 µg/mL (≈ 4.83 µM)
MIC [11]: 0.8 µg/mL (≈ 2.41 µM)
ED50 [13]: 25 mg/kg
MIC [14]: 0.2 µg/mL (≈ 0.604 µM)
ED50 [15]: 5 mg/kg
ED50 [16]: 19 mg/kg
MIC [17]: 0.4 µg/mL (≈ 1.21 µM)
MIC [18]: 0.025 µg/mL (≈ 0.0754 µM)

Cl.NC1CCN(c2c(F)cc3c(=O)c(C(=O)O)cn(C4CC4)c3c2Cl)C1 (configuration not stated) [CLINAFLOXACIN HYDROCHLORIDE]
MIC [1]: 0.025 µg/mL
ED50 [2]: 10 mg/kg
ED50 [3]: 0.6 mg/kg
DNA cleavage conc (gyrase) [4]: 0.5 µg/mL
MIC [5]: 0.05 µg/mL
MIC [6]: 0.05 µg/mL
ED50 [7]: 3 mg/kg
MIC [8]: 0.025 µg/mL
MIC [9]: 0.013 µg/mL
MIC [10]: 0.05 µg/mL
MIC [11]: 0.05 µg/mL
MIC [12]: 0.025 µg/mL
ED50 [13]: 13 mg/kg
MIC [14]: 0.013 µg/mL
ED50 [15]: 5 mg/kg
ED50 [16]: 4 mg/kg
MIC [17]: 0.05 µg/mL
MIC [18]: 0.006 µg/mL

CCNCC1CCN(c2c(F)cc3c(=O)c(C(=O)O)cn(C4CC4)c3c2F)C1 (configuration not stated) [PD-117558]
MIC [1]: 0.2 µg/mL (≈ 0.511 µM)
ED50 [2]: 3 mg/kg
ED50 [3]: 1 mg/kg
DNA cleavage conc (gyrase) [4]: 0.25 µg/mL
MIC [5]: 0.025 µg/mL (≈ 0.0639 µM)
MIC [6]: 0.025 µg/mL (≈ 0.0639 µM)
ED50 [7]: 4 mg/kg
MIC [8]: 0.1 µg/mL (≈ 0.255 µM)
MIC [9]: 0.05 µg/mL (≈ 0.128 µM)
MIC [10]: 0.025 µg/mL (≈ 0.0639 µM)
MIC [11]: 0.025 µg/mL (≈ 0.0639 µM)
MIC [12]: 0.1 µg/mL (≈ 0.255 µM)
ED50 [13]: 59 mg/kg
MIC [14]: 0.006 µg/mL (≈ 0.0153 µM)
ED50 [15]: 40 mg/kg
ED50 [16]: 2 mg/kg
MIC [17]: 0.4 µg/mL (≈ 1.02 µM)
MIC [18]: 0.025 µg/mL (≈ 0.0639 µM)
